Results published in PubChem BioAssay.
Records with an inconclusive call do not appear.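 Rule for the calls, unless noted: active = cell viability at or below a set limit in both duplicate runs, the limit being the all-compound median minus 4 SD (cut at about 23% in these data, passing the limit was not always enough); inconclusive = no clear call, values can overlap the other calls; inactive = the rest.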

Key:
[1] = S. cerevisiae growth inhibition in permissive medium (OD615), pilot counter-assay for S. cerevisiae lifespan shortening project, permissive growth control (AID 705;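 active = growth inhibition above 25% in both replicates, a cutoff set 3 SD above the mean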); settings: OD615, 24 h, at 10 µM, stronger effect = higher value
Outline: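 System: Engineered DeaD yeast | Buffer or medium: SC raffinose/galactose permissive medium | Doses: 10 µM single dose, 0.25% DMSO | Times: 24 h exposure, 30 °C | Measured by: OD615 turbidity read | Read-out: Yeast growth inhibition indicated by reduced 24 h OD615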

[2] = S. cerevisiae growth inhibition in restrictive medium, OD615, pilot screen, restrictive growth control, yeast lifespan reduction project (AID 706;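 active = growth inhibition above a set limit, 3 SD over mean compound inhibition, in both replicates, cut at about 43% in these data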;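 note: modified DeaD lifespan yeast strain shifted to restrictive glucose medium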); settings: OD615, 48 h, at 10 µM, stronger effect = higher value
Outline: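 Assay system: engineered S. cerevisiae DeaD strain; Buffer or medium: CSMM-D glucose medium; Dosing: 10 µM compound, 0.25% DMSO; Times: cell pre-growth 4 h, compound exposure 48 h, 30 °C; Detection: absorbance (optical density) measured at 615 nm.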

[3] = doxorubicin toxicity protection in MRP-1 cells – H69AR cells, CellTiter-Glo, duplicate, MRP-1 activator project, pilot screen (AID 807;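 active = viability increase at or above a cutoff of the median across tested compounds plus 3 SD, cut at about 8.5% in these data, passing the limit was not always enough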;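 note: compound pretreatment 18-22 h then 72 h combined with doxorubicin; 0% = doxorubicin alone and 100% = vehicle without doxorubicin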); settings: H69AR viability with doxorubicin, CellTiter-Glo luminescence; at 10 µM; stronger effect = higher value
[4] = viability of HCT116 without oncogenic beta-catenin – human colon tumor cells, pilot screen (AID 823); settings: HCT116 beta-catenin knockout viability, CellTiter-Glo, 60 h; at 10 µM; stronger effect = lower value;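 note: 0% = wells killed by 20 µM Hyamine and 100% = untreated DMSO cell wells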
[5] = viability of PTEN-null HCT116 cells – cell-based, HCT116 clonal line, CellTiter-Glo, pilot screen (AID 824;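 active = viability at or below 27.92% in each of two runs, the all-compound median minus 4 SD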;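 note: 0% = 20 µM Hyamine control and 100% = vehicle cell control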); settings: HCT116 PTEN-deleted viability, 60 h, at 10 µM, stronger effect = lower value
[6] = RAM pathway blockade in budding yeast – dse1pr::URA3 reporter, 5-FOA selection, pilot screen (AID 869;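 active = inhibition over a set limit, the all-compound mean plus 3 SD, in both replicate runs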;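 note: 0% = DMSO wells with no growth and 100% = 10 µM 1-NA-PP1 with full growth; RAM network block rescues cells from 5-FOA so hits raise OD615 growth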); settings: S. cerevisiae dse1pr::URA3 5-FOA growth, OD615, 2 d; at 10 µM; stronger effect = higher value; strain carries analog-sensitive mutant Cbk1 kinase
[7] = RAM signaling pathway blockade in yeast – S. cerevisiae, Pdr1DBD-CYC8 efflux-inhibited sensitized strain, primary screen (AID 1298;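 active = RAM network inhibition above 8.4% in each of two replicates, 3 SD over the compound average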;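 note: 0% = DMSO untreated cells without growth and 100% = 10 µM 1-NA-PP1 full growth; higher means more yeast growth rescued from 5-FOA killing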); settings: S. cerevisiae cbk1-as DSE1-URA3 strain, 5-FOA growth OD615, 2 d; at 50 µM; stronger effect = higher value

CC1(C)NC(=O)N(CC(O)COc2ccc(N3C(=O)c4ccccc4C3=O)cc2)C1=O (stereo unspecified)
inactive: growth inhibition [1] -3.45% | growth inhibition [2] -3.49% | viability increase [3] -1.32% | viability [4] 102% | viability [5] 96.5% | inhibition [6] 1.87% | RAM network inhibition [7] 0.17%

COc1cc(=O)[nH]c(=O)n1C(=O)Cc1ccccc1
inactive: growth inhibition [1] -1.48% | growth inhibition [2] -1.73% | viability increase [3] 0% | viability [4] 97.4% | viability [5] 104% | inhibition [6] -0.145% | RAM network inhibition [7] 4.08%

Cc1ccc(C)c(SCC(=O)OCC(=O)c2ccco2)c1
inactive: growth inhibition [1] -21.2% | growth inhibition [2] -14.6% | viability increase [3] -3.35% | viability [4] 88.9% | viability [5] 91.6% | inhibition [6] 0.705% | RAM network inhibition [7] 2.26%

Cc1cc(-c2nnc(-c3cc4ccccc4oc3=O)o2)c(C)n1-c1ccccc1
inactive: growth inhibition [1] -0.055% | growth inhibition [2] -2.88% | viability increase [3] -2.92% | viability [4] 79.7% | viability [5] 79.1% | inhibition [6] 3.04% | RAM network inhibition [7] 3.21%

CCOC(=O)C1CCCN(C(=O)C2CCN(c3nnc(-n4cccc4)s3)CC2)C1 (stereo unspecified)
inactive: growth inhibition [1] 5.27% | growth inhibition [2] 2.6% | viability increase [3] -2.17% | viability [4] 98.5% | viability [5] 90.8% | inhibition [6] 1.1% | RAM network inhibition [7] 2.55%

CCOC(=O)C1Cn2c(nc3c(c2=O)C(C)(C)Cc2ccccc2-3)S1 (stereo unspecified)
inactive: growth inhibition [1] -1.77% | growth inhibition [2] 2.82% | viability increase [3] 0.36% | viability [4] 90.2% | viability [5] 88.5% | inhibition [6] 3.48% | RAM network inhibition [7] 8.31%

CC1Cc2ccccc2N1C(=O)c1ccc2snnc2c1 (stereo unspecified)
inactive: growth inhibition [1] -1.7% | growth inhibition [2] -9.59% | viability increase [3] -3.96% | viability [4] 95% | viability [5] 96.8% | inhibition [6] 0.79% | RAM network inhibition [7] 6.74%

Cc1nc(SCC(=O)Nc2cccc(Cl)c2)n[nH]1
inactive: growth inhibition [1] -4.9% | growth inhibition [2] -4.81% | viability increase [3] -1.48% | viability [4] 97% | viability [5] 97.7% | inhibition [6] 0.56% | RAM network inhibition [7] -0.63%

CC(=O)c1cccc(NC(=O)CN(c2ccc(F)cc2)S(C)(=O)=O)c1
inactive: growth inhibition [1] -13% | growth inhibition [2] -15.2% | viability increase [3] -3.2% | viability [4] 98.2% | viability [5] 98.7% | inhibition [6] 0.845% | RAM network inhibition [7] 5.96%

COc1ccc(C2C(C(=O)NCC3CCCO3)c3cc(OC)c(OC)cc3C(=O)N2C)cc1OC (stereo unspecified)
inactive: growth inhibition [1] -13.5% | growth inhibition [2] -13.4% | viability increase [3] -1.75% | viability [4] 92.4% | viability [5] 99.7% | inhibition [6] 1.46% | RAM network inhibition [7] 0.94%

CC(CCCC(C)(C)O)NCCO (stereo unspecified)
inactive: growth inhibition [1] -9.36% | growth inhibition [2] -4.3% | viability increase [3] 1.25% | viability [4] 102% | viability [5] 106% | inhibition [6] 2.67% | RAM network inhibition [7] -0.17%

Cc1cccc(-c2nnc(-c3ccccc3)o2)c1
inactive: growth inhibition [1] -8.19% | growth inhibition [2] -3.2% | viability increase [3] -5.21% | viability [4] 78% | viability [5] 81.7% | inhibition [6] 1.5% | RAM network inhibition [7] 1.78%

OC(COc1ccc2ccccc2c1)CN1CCN(c2ccc(F)cc2)CC1 (stereo unspecified)
inactive: growth inhibition [1] 3.06% | growth inhibition [2] -5.26% | viability increase [3] -4.36% | viability [4] 81.7% | viability [5] 84.4% | inhibition [6] 1.09% | RAM network inhibition [7] 1.23%

COc1ccc(CCNc2oc(-c3ccc(C)cc3)nc2C#N)cc1OC
inactive: growth inhibition [1] -10.8% | growth inhibition [2] -13.3% | viability increase [3] -0.33% | viability [4] 95.8% | viability [5] 104% | inhibition [6] 0.67% | RAM network inhibition [7] -0.47%

Cc1cc(NC(=O)C2CC(c3ccc(F)cc3)=NO2)no1 (stereo unspecified)
inactive: growth inhibition [1] -0.42% | growth inhibition [2] -0.655% | viability increase [3] -0.18% | viability [4] 101% | viability [5] 109% | inhibition [6] -0.08% | RAM network inhibition [7] 4.62%

COc1ccc(S(=O)(=O)Cc2ccc(C(=O)N3CCN(C4CCCCC4)CC3)o2)cc1
inactive: growth inhibition [1] 8.67% | growth inhibition [2] 7.12% | viability increase [3] -2.58% | viability [4] 78.9% | viability [5] 90% | inhibition [6] 0.75% | RAM network inhibition [7] -1.9%

CC(=O)c1c(Nc2ccc3c(c2)OCCO3)oc(C)cc1=O
inactive: growth inhibition [1] -21.9% | growth inhibition [2] 0.47% | viability increase [3] -5.39% | viability [4] 110% | viability [5] 100% | inhibition [6] 0.68% | RAM network inhibition [7] -2.1%

O=C(c1ccc(NC2=NC3CS(=O)(=O)CC3S2)cc1)N1CCc2ccccc2C1 (stereo unspecified)
inactive: growth inhibition [1] -0.26% | growth inhibition [2] 11.2% | viability increase [3] -0.55% | viability [4] 109% | viability [5] 106% | inhibition [6] 1.67% | RAM network inhibition [7] 5.69%
